In brackets after ≈: the same amount, converted by molar mass. Activity calls are given as the source filed them. The rule behind the calls is not given here. Where a SMILES comes first, the peptide text is derived from it.
Tests used:
[1] = Stability of the compound at 136 uM after 4 hrs in presence of aureolysin; assay type: ADME
Outline: (§1)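 Peptide at 136 µM was incubated with protease (peptide:enzyme 300:1) for 4 h at 37°C in 10 mM Tris, pH 7.4. The reaction was stopped by boiling in Laemmli buffer, then run on Tris-Tricine 16.5% SDS-PAGE and Coomassie stained. Band densitometry gave the undegraded fraction, normalized to peptide incubated without enzyme. Two separate experiments.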

[2] = Stability of the compound at 136 uM after 4 hrs in presence of Pseudomonas aeruginosa elastase; assay type: ADME; outline: as §1
[3] = Stability of the compound at 136 uM after 4 hrs in presence of […] V8 protease; assay type: ADME; outline: as §1
[4] = Stability of the compound at 136 uM after 4 hrs in presence of human neutrophil elastase; assay type: ADME; outline: as §1
Staphylococcus aureus [5] = experiment: Antimicrobial activity against Staphylococcus aureus 29213 after 21 hrs by broth microdilution method; assay type: functional; conditions: Staphylococcus aureus, 29213, 21 h
Outline: (§2)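 Microtiter broth dilution at 37°C for 21 h in DEAE-refined LB medium prepared in 10 mM Tris, pH 7.4. Bacteria were grown overnight in 3% trypticase soy broth, rinsed in Tris and used at about 10^6 CFU/ml. Final peptide was 0.6–80 µM in twofold steps. Growth was read visually as pellet and at OD540. MIC is >95% inhibition with no visible pellet. Two separate experiments.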

Staphylococcus aureus [6] = experiment: Antimicrobial activity against Staphylococcus aureus FDA 486 after 21 hrs by broth microdilution method; assay type: functional; conditions: FDA 486, 21 h; outline: as §2
Staphylococcus aureus [7] = experiment: Antimicrobial activity against Staphylococcus aureus 2844 after 21 hrs by broth microdilution method; assay type: functional; conditions: Staphylococcus aureus, 2844, 21 h; outline: as §2
Pseudomonas aeruginosa [8] = experiment: Antimicrobial activity against Pseudomonas aeruginosa ATCC 27853 after 21 hrs by broth microdilution method; assay type: functional; conditions: ATCC 27853, 21 h; outline: as §2
Pseudomonas aeruginosa [9] = experiment: Antimicrobial activity against Pseudomonas aeruginosa 15159 after 21 hrs by broth microdilution method; assay type: functional; conditions: Pseudomonas aeruginosa, 15159, 21 h; outline: as §2
Lipid bilayer = experiment: Induction of DOPC-cholesterol liposome leakage in cell-free system at 0.1 to 1 uM after 45 mins; assay type: functional
Outline: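 Carboxyfluorescein-loaded (100 mM, self-quenching) DOPC-cholesterol 3:2 unilamellar liposomes, about 110 nm, at 10 µM lipid in Tris buffer at 37°C with stirring. Peptide was added at a single concentration per experiment, between 0.01 and 1 µM. After a 10 min baseline, fluorescence increase was followed for 45 min and the limiting leakage level taken.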

| SMILES | Stability [1] | Stability [2] | Stability [3] | Stability [4] | MIC (Staphylococcus aureus [5]) [µM] | MIC (Staphylococcus aureus [6]) [µM] | MIC (Staphylococcus aureus [7]) [µM] | MIC (Pseudomonas aeruginosa [8]) [µM] | MIC (Pseudomonas aeruginosa [9]) [µM] | Activity (Lipid bilayer) |
| --- | --- | --- | --- | --- | --- | --- | --- | --- | --- | --- |
| CC[C@@H](C)[C@@H](NC(=O)[C@H](CCCNC(=N)N)NC(=O)[C@H](CCC(N)=O)NC(=O)[C@@H](NC(=O)[C@H](NC(=O)[C@H](CCCNC(=N)N)NC(=O)[C@H](CCCCN)NC(=O)[C@@H](Cc1ccccc1)NC(=O)[C@H](CCC(=O)O)NC(C)=O)[C@H](C)CC)C(C)C)C(=O)N[C@@H](CCCCN)C(=O)N[C@@H](CC(=O)O)C(=O)N[C@H](Cc1ccccc1)C(=O)N[C@@H](CC(C)C)C(=O)N[C@@H](CCCNC(=N)N)C(=O)N[C@@H](CC(N)=O)C(=O)N[C@@H](CC(C)C)C(=O)N[C@H](C(N)=O)C(C)C |  |  |  |  | > 80 | > 80 | > 80 | > 80 | > 80 |  |
| CC[C@H](C)[C@@H](NC(=O)[C@H](CCCNC(=N)N)NC(=O)[C@H](CCC(N)=O)NC(=O)[C@@H](NC(=O)[C@H](NC(=O)[C@H](CCCNC(=N)N)NC(=O)[C@H](CCCCN)NC(=O)[C@@H](Cc1ccccc1)NC(=O)[C@H](CCC(=O)O)NC(C)=O)[C@@H](C)CC)C(C)C)C(=O)N[C@@H](CCCCN)C(=O)N[C@@H](CC(=O)O)C(=O)N[C@H](Cc1ccccc1)C(=O)N[C@@H](CC(C)C)C(=O)N[C@@H](CCCNC(=N)N)C(=O)N[C@@H](CC(N)=O)C(=O)N[C@@H](CC(C)C)C(=O)N[C@H](C(N)=O)C(C)C |  |  |  |  |  |  |  |  |  | Active |

Now from value to compound, other results behind:

| Stability [1] | Stability [2] | Stability [3] | Stability [4] | MIC (Staphylococcus aureus [5]) [µM] | MIC (Staphylococcus aureus [6]) [µM] | MIC (Staphylococcus aureus [7]) [µM] | MIC (Pseudomonas aeruginosa [8]) [µM] | MIC (Pseudomonas aeruginosa [9]) [µM] | SMILES | Activity (Lipid bilayer) |
| --- | --- | --- | --- | --- | --- | --- | --- | --- | --- | --- |
| Stable | Stable | Stable | Stable |  |  |  |  |  | CC[C@@H](C)[C@@H](NC(=O)[C@H](CCCNC(=N)N)NC(=O)[C@H](CCC(N)=O)NC(=O)[C@@H](NC(=O)[C@H](NC(=O)[C@H](CCCNC(=N)N)NC(=O)[C@H](CCCCN)NC(=O)[C@@H](Cc1ccccc1)NC(=O)[C@@H](N)CCC(=O)O)[C@H](C)CC)C(C)C)C(=O)N[C@@H](CCCCN)C(=O)N[C@@H](CC(=O)O)C(=O)N[C@H](Cc1ccccc1)C(=O)N[C@@H](CC(C)C)C(=O)N[C@@H](CCCNC(=N)N)C(=O)N[C@@H](CC(N)=O)C(=O)N[C@@H](CC(C)C)C(=O)N[C@H](C(=O)O)C(C)C [listing 1 of 2 here] |  |
|  |  |  |  | > 80 | > 80 | > 80 | > 80 | > 80 | CC[C@@H](C)[C@@H](NC(=O)[C@H](CCCNC(=N)N)NC(=O)[C@H](CCC(N)=O)NC(=O)[C@@H](NC(=O)[C@H](NC(=O)[C@H](CCCNC(=N)N)NC(=O)[C@H](CCCCN)NC(=O)[C@@H](Cc1ccccc1)NC(=O)[C@@H](N)CCC(=O)O)[C@H](C)CC)C(C)C)C(=O)N[C@@H](CCCCN)C(=O)N[C@@H](CC(=O)O)C(=O)N[C@H](Cc1ccccc1)C(=O)N[C@@H](CC(C)C)C(=O)N[C@@H](CCCNC(=N)N)C(=O)N[C@@H](CC(N)=O)C(=O)N[C@@H](CC(C)C)C(=O)N[C@H](C(=O)O)C(C)C [listing 2 of 2 here] |  |
| Stable | Unstable | Stable | Stable | 10 (≈ 24.4 µg/mL) | 5 (≈ 12.2 µg/mL) | 5 (≈ 12.2 µg/mL) | 10 (≈ 24.4 µg/mL) | 10 (≈ 24.4 µg/mL) | CC(=O)N[C@@H](CCC(=O)O)C(=O)N[C@@H](Cc1c[nH]c2ccccc12)C(=O)N[C@@H](CCCCN)C(=O)N[C@@H](CCCNC(=N)N)C(=O)N[C@@H](Cc1c[nH]c2ccccc12)C(=O)N[C@H](C(=O)N[C@@H](CCC(N)=O)C(=O)N[C@@H](CCCNC(=N)N)C(=O)N[C@@H](Cc1c[nH]c2ccccc12)C(=O)N[C@@H](CCCCN)C(=O)N[C@@H](CC(=O)O)C(=O)N[C@@H](Cc1c[nH]c2ccccc12)C(=O)N[C@@H](CC(C)C)C(=O)N[C@@H](CCCNC(=N)N)C(=O)N[C@@H](CC(N)=O)C(=O)N[C@@H](CC(C)C)C(=O)N[C@H](C(N)=O)C(C)C)C(C)C (Ac-EWKRWVQRWKDWLRNLV-NH2) | Active |

Source: ChEMBL document CHEMBL1629621, “Evaluation of strategies for improving proteolytic resistance of antimicrobial peptides by using variants of EFK17, an internal segment of LL-37” (Antimicrob Agents Chemother, 2009)
